Paper PMC10467613 (RSC Chemical Biology, 2023)

Experiments:
[1] = biological target: T1, HsIYD containing 2′-deoxyFMN (Homo sapiens, UniProt Q6PHW0, DEL2-31); assay: flavin fluorescence quenching titration; assay type: binding
T1 sequence (Q6PHW0 32-289): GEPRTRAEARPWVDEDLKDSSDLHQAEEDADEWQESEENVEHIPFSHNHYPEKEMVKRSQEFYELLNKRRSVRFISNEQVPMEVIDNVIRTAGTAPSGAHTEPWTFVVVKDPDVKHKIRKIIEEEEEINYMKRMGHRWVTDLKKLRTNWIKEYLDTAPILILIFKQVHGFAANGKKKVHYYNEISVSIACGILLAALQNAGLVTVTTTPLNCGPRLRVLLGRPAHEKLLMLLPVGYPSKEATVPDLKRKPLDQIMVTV
Outline: (§1)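 Enzyme: human IYD lacking residues 2–31 (SUMO fusion, tag removed) or T. neapolitana IYD (C-terminal His6; dithionite wash first). FMN was stripped on a Ni column with up to 1.5 M guanidinium HCl, then reloaded with 200 μM 2′-deoxyFMN for 4 h at 4 °C. Ligand was titrated into 3 μM enzyme in 100 mM potassium phosphate pH 7.4 at 25 °C. Flavin fluorescence (ex 450/em 516 nm) was read 2 min after each addition. Kd was fitted from ΔF/F0 versus total enzyme and total ligand.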

[2] = biological target: T2, TnIYD containing 2′-deoxyFMN (Thermotoga neapolitana, UniProt B9K712); assay: flavin fluorescence quenching titration; assay type: binding
T2 sequence (B9K712 1-186): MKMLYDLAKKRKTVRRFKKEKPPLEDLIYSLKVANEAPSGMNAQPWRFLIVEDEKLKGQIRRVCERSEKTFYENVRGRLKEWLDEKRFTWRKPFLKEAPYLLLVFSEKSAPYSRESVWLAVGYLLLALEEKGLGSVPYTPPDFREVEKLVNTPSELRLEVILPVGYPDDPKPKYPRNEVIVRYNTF
Outline: as §1

Kd [2] [µM]	SMILES	Kd [1] [µM]
–	N[C@@H](Cc1ccc(O)c(F)c1)C(=O)O [F-Tyr, 3-Fluoro-L-tyrosine]	1500 ± 70
6.3 ± 0.7	COc1ccc(C[C@H](N)C(=O)O)cc1I [O-Me I-Tyr]	–
